Assays:
Rattus norvegicus [1] = assay: Effect on serum Triglycerides levels was measured on treated rats at a dose of 0.05 (mmol/kg)/day; assay type: functional, organism-based
Rattus norvegicus [2] = assay: Effect on serum Triglycerides levels was measured on treated rats at a dose of 0.5 (mmol/kg)/day; assay type: functional, organism-based
Rattus norvegicus [3] = assay: Effect on serum Triglycerides levels was measured on control rats at a dose of 0.05 (mmol/kg)/day; assay type: functional, organism-based
Rattus norvegicus [4] = assay: Effect on serum Triglycerides levels was measured on control rats at a dose of 0.5 (mmol/kg)/day; assay type: functional, organism-based
Rattus norvegicus [5] = assay: Effect on serum Triglycerides was determined in normal rats at a dose of 0.01 (mmol/kg)/day; assay type: functional
In short: (§1)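 Normal rats, 8-10 per group, dosed daily for 7 consecutive days by gastric intubation with compound suspended in 2% Tween 80. Decapitated 3 h after last dose; serum triglycerides measured by semiautomated method. Result expressed as % change from vehicle control group mean; significance by two-tailed Student's t test.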

Rattus norvegicus [6] = assay: Effect on serum Triglycerides was determined in normal rats at a dose of 0.03 (mmol/kg)/day; assay type: functional; in short: as §1
Rattus norvegicus [7] = assay: Effect on serum Triglycerides was determined in normal rats at a dose of 0.1 (mmol/kg)/day; assay type: functional; in short: as §1
Rattus norvegicus [8] = assay: Effect on serum Triglycerides was determined in normal rats at a dose of 0.02 (mmol/kg)/day; assay type: functional; in short: as §1
Rattus norvegicus [9] = assay: Effect on serum Triglycerides was determined in normal rats at a dose of 0.2 (mmol/kg)/day; assay type: functional; in short: as §1
Rattus norvegicus [10] = assay: Effect on serum Triglycerides was determined in normal rats at a dose of 1 (mmol/kg)/day; assay type: functional; in short: as §1
Rattus norvegicus [11] = assay: Effect on serum Triglycerides was measured on control rats at a dose of 0.05 (mmol/kg)/day; assay type: functional, organism-based
Rattus norvegicus [12] = assay: Effect on serum Triglycerides was measured on control rats at a dose of 0.5 (mmol/kg)/day; assay type: functional, organism-based
Rattus norvegicus [13] = assay: Effect on serum Triglycerides was measured on treated rats at a dose of 0.05 (mmol/kg)/day; assay type: functional, organism-based
Rattus norvegicus [14] = assay: Effect on serum Triglycerides was measured on treated rats at a dose of 0.5 (mmol/kg)/day; assay type: functional, organism-based
Rattus norvegicus [15] = assay: Effect on serum Triglycerides was determined in normal rats at a dose of 0.005 (mmol/kg)/day; assay type: functional; in short: as §1
Rattus norvegicus [16] = assay: Effect on liver weight was measured on control rats at a dose of 0.5 (mmol/kg)/day; assay type: functional
Rattus norvegicus [17] = assay: Effect on liver weight was measured on treated rats at a dose of 0.05 (mmol/kg)/day; assay type: functional
Rattus norvegicus [18] = assay: Effect on liver weight was measured on treated rats at a dose of 0.5 (mmol/kg)/day; assay type: functional
Rattus norvegicus [19] = assay: Effect on liver weight was measured on control rats at a dose of 0.05 (mmol/kg)/day; assay type: functional

Structure (SMILES) | Change (Rattus norvegicus [7]) | Change (Rattus norvegicus [8]) | Change (Rattus norvegicus [9]) | Change (Rattus norvegicus [10]) | also measured
CC1(c2ccccc2)OC(C(=O)O)=CC1=O (stereo in doubt; 5b) | – | – | – | – | Serum TG (Rattus norvegicus [1]): 58 mg/dL; Serum TG (Rattus norvegicus [2]): 38 mg/dL; Serum TG (Rattus norvegicus [3]): 104 mg/dL; Serum TG (Rattus norvegicus [4]): 98 mg/dL
CC1(c2ccccc2)OC(C(=O)O)=CC1=O (stereo in doubt; (+)-5b) [ACIFRAN] | -38% | – | – | – | Change (Rattus norvegicus [5]): -39%; Change (Rattus norvegicus [6]): -29%
CC1(C)OC(C(=O)O)=CC1=O | -43% | -36% | -36% | -36% | –
CC(C)C1(c2ccccc2)OC(C(=O)O)=CC1=O (centres undefined) | -2% | -10% | -31% | -53% | –
O=C(O)c1cccnc1 | – | – | – | – | Serum TG (Rattus norvegicus [11]): 104 mg/dL; Serum TG (Rattus norvegicus [12]): 88 mg/dL; Serum TG (Rattus norvegicus [13]): 97 mg/dL; Serum TG (Rattus norvegicus [14]): 47 mg/dL
CC1(c2ccccc2)OC(=O)C(=O)CC1=O (centres undefined) | -27% | -13% | -31% | – | –
CC1(c2ccc(Cl)cc2)OC(C(=O)O)=CC1=O (centres undefined) | – | -27% | -42% | – | –
CC1(c2ccccc2)OC(C(=O)O)=CC1=O (stereo in doubt; 5b) [ACIFRAN] | -44% | -40% | -52% | -55% | Change (Rattus norvegicus [15]): -23%; Change (Rattus norvegicus [5]): -37%; Change (Rattus norvegicus [6]): -43%; Liver weight (Rattus norvegicus [16]): 10.2 g; Liver weight (Rattus norvegicus [17]): 8.7 g; Liver weight (Rattus norvegicus [18]): 10.2 g; Liver weight (Rattus norvegicus [19]): 8.5 g
COC(=O)C1=CC(=O)C(C)(c2ccccc2)O1 (centres undefined) | -40% | -34% | -40% | -53% | –
O=C(O)C1=CC(=O)C2(CCCc3ccccc32)O1 (centres undefined) | – | – | – | -43% | –
CC1(c2ccccc2)OC(C(=O)O)=CC1=O (single isomer, unassigned; (-)) [ACIFRAN] | -31% | – | – | – | Change (Rattus norvegicus [5]): -11%; Change (Rattus norvegicus [6]): -23%
CCOC(=O)C(C)(C)Oc1ccc(Cl)cc1 [CLOFIBRATE] | -9% | – | -36% | -55% | Liver weight (Rattus norvegicus [16]): 9 g; Liver weight (Rattus norvegicus [17]): 8.4 g; Liver weight (Rattus norvegicus [18]): 10.7 g; Liver weight (Rattus norvegicus [19]): 8.5 g; Serum TG (Rattus norvegicus [11]): 104 mg/dL; Serum TG (Rattus norvegicus [12]): 87 mg/dL; Serum TG (Rattus norvegicus [13]): 101 mg/dL; Serum TG (Rattus norvegicus [14]): 43 mg/dL
